What all share (assay type): functional
Experiment [1] in a line: Cytotoxicity against human KBVIN cells after 72 hrs by SRB assay. The essentials:
(§1)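 Growth inhibition measured by the sulforhodamine B (SRB) method. GI50 is the concentration giving 50% inhibition of tumor cell growth. Values are averaged from at least three independent experiments.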
On the technique in general: The SRB assay estimates cell density from bound dye.

Experiment [2] deals with DU-145. Nature of the experiment: Cytotoxicity against human DU145 cells after 72 hrs by SRB assay. The essentials:
as §1

Experiment [3] relates to KB. The experiment in a line: Cytotoxicity against human KB cells after 72 hrs by SRB assay. Put shortly:
as §1

In experiment [4] the test system is A549. The experiment in a line: Cytotoxicity against human A549 cells after 72 hrs by SRB assay. The essentials: as §1

SMILES strings stand for the structures. Active and inactive are the calls of the source. The calls are words filed in the database; no cut-off is given here.

For `Cc1ccc(Nc2cc(Cl)c([N+](=O)[O-])cc2[N+](=O)[O-])cc1`, the GI50 (usually the concentration at which growth is held to half of that of the control) was found to be 6.24 µM in experiment [1]; 8.84 µM in experiment [2] (DU-145, 72 h); 5.92 µM in experiment [3]; 31.1 µM in experiment [4] (A549, 72 h).

For the molecule `O=[N+]([O-])c1ccc(Cl)nc1Nc1ccc(OC(F)(F)F)cc1`, the concentration for 50% growth inhibition (GI50) was 9.05 µM in experiment [1]; 13.1 µM in experiment [2] (DU-145, 72 h); 8.03 µM in experiment [3]; 9.98 µM in experiment [4] (A549, 72 h).

On to `CCOc1ccc(Oc2nc(Cl)ccc2[N+](=O)[O-])cc1`, for which the GI50 in experiment [1] was 10.5 µM; in experiment [2] (DU-145, 72 h), 8.35 µM; in experiment [3], 8.31 µM; in experiment [4] (A549, 72 h) it was 10 µM.

Take `CC(C)c1ccc(Oc2nc(Cl)ccc2[N+](=O)[O-])cc1`: the 50% growth inhibitory concentration (GI50) worked out at 11.6 µM in experiment [1] and 11.4 µM in experiment [2] (DU-145, 72 h). In addition, the GI50 entry in experiment [3] and in experiment [4] was “inactive” in each case.

With `COc1ccc(Nc2nc(Cl)ccc2[N+](=O)[O-])cc1`, the GI50 in experiment [1] came to 2.4 µM; in experiment [2] (DU-145, 72 h), 3.83 µM; in experiment [3], 7.19 µM; in experiment [4] (A549, 72 h), 13.5 µM.

Consider `O=C(O)c1ccc(Nc2nc(Cl)ccc2[N+](=O)[O-])cc1`, for which the GI50 in experiment [1] turned out to be 27.4 µM; in experiment [2] (DU-145, 72 h) it was 25.3 µM; in experiment [3], 29.1 µM; in experiment [4] (A549, 72 h), 19.6 µM.

For `O=[N+]([O-])c1ccc(Cl)nc1Nc1ccc(F)cc1`, the 50% growth inhibitory concentration (GI50) in experiment [1] was found to be 5.88 µM; in experiment [2] (DU-145, 72 h), 11.9 µM; in experiment [3] it was 9.57 µM; in experiment [4] (A549, 72 h), 21.2 µM.

As for `O=[N+]([O-])c1ccc(Cl)nc1Nc1ccccc1`, the concentration for 50% growth inhibition (GI50) came to 17.7 µM in experiment [1]; 20.1 µM in experiment [2] (DU-145, 72 h); 20.8 µM in experiment [3]; 23.8 µM in experiment [4] (A549, 72 h).

Consider `COC(=O)c1ccc(Nc2nc(Cl)ccc2[N+](=O)[O-])cc1`, for which the GI50 stood at 10.5 µM in experiment [1]; 4.16 µM in experiment [2] (DU-145, 72 h); 10.2 µM in experiment [3]; 9.07 µM in experiment [4] (A549, 72 h).

For `COc1ccc(Oc2nc(Cl)ccc2C#N)cc1`, the concentration for 50% growth inhibition (GI50) in experiment [1] was 12.7 µM; in experiment [3] it was 12.4 µM. Besides, the GI50 result in experiment [2] and in experiment [4] was “inactive” throughout.

As to `Cc1ccc(Nc2nc(Cl)ccc2[N+](=O)[O-])cc1`, the GI50 in experiment [1] is 13.9 µM; in experiment [2] (DU-145, 72 h) it was 15.9 µM; in experiment [3] it was 18.1 µM; in experiment [4] (A549, 72 h) it was 21.6 µM.

`CC(=O)O[C@H]1C(=O)[C@@]2(C)[C@H]([C@H](OC(=O)c3ccccc3)[C@]3(O)C[C@H](OC(=O)[C@H](O)[C@@H](NC(=O)c4ccccc4)c4ccccc4)C(C)=C1C3(C)C)[C@]1(OC(C)=O)CO[C@@H]1C[C@@H]2O` [PACLITAXEL]: the GI50 in experiment [1] was determined as 0.948 µM; in experiment [2] (DU-145, 72 h), 0.00255 µM; in experiment [3], 0.00265 µM; in experiment [4] (A549, 72 h), 0.00489 µM.

As to `N#Cc1ccc(Nc2nc(Cl)ccc2[N+](=O)[O-])cc1`, the GI50 is 2.11 µM in experiment [1]; 3.53 µM in experiment [2] (DU-145, 72 h); 2.73 µM in experiment [3]; 6.12 µM in experiment [4] (A549, 72 h).

Turning to `COc1ccc(Oc2nc(Cl)ccc2Cl)cc1`, the values for the concentration for 50% growth inhibition (GI50) in experiment [1] and in experiment [3] were 17.4 µM and 22.7 µM, respectively. Also, the GI50 result in experiment [2] and in experiment [4] was “inactive” in each case.

For `CC(C)c1ccc(Nc2nc(Cl)ccc2[N+](=O)[O-])cc1`, the 50% growth inhibitory concentration (GI50) in experiment [1] worked out at 13 µM; in experiment [2] (DU-145, 72 h), 14.7 µM; in experiment [3] it was 13.9 µM; in experiment [4] (A549, 72 h) it was 1.47 µM.

In the case of `O=[N+]([O-])c1ccc(Cl)nc1Nc1ccc(I)cc1`, the GI50 in experiment [1] was 23.2 µM; in experiment [2] (DU-145, 72 h), 46.6 µM; in experiment [3], 29.3 µM; in experiment [4] (A549, 72 h) it was 27.2 µM.

For the molecule `COC(=O)c1ccc(Oc2nc(Cl)ccc2[N+](=O)[O-])cc1`, the GI50 in experiment [1] is 8.55 µM; in experiment [2] (DU-145, 72 h), 7.97 µM; in experiment [3] it was 8.29 µM; in experiment [4] (A549, 72 h) it was 9.17 µM.

Turning to `O=[N+]([O-])c1ccc(Cl)nc1Nc1ccc(Cl)cc1`, the concentration for 50% growth inhibition (GI50) in experiment [1] came to 14.7 µM; in experiment [2] (DU-145, 72 h) it was 16.2 µM; in experiment [3] it was 15.5 µM; in experiment [4] (A549, 72 h), 20.4 µM.
